Data set [1] is described as follows: Cytotoxicity against human rhabdomyosarcoma cells after 72 hrs by MTT assay. The format is cell-based, Rhabdomyosarcoma cell. The gist of the method:
(§1)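 MTT assay on RD (rhabdomyosarcoma), HepG2 and HeLa cell lines. CC50 is the concentration that cut cell viability by 50% relative to 0.1% DMSO-treated mock-control cells. Values are mean and SD of three independent experiments.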

Data set [2] has as its system unidentified adenovirus. Put plainly: Antiviral activity against Adenovirus type 7 infected in human HeLa cells assessed as inhibition of virus-induced cytopathogenicity after 48 hrs by crystal violet staining method. The format is functional, organism-based. The gist of the method:
(§2)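 Virus–cell pairings were EV71 in RD, CVB5 in HepG2, ADV7 in HeLa and influenza A H1N1 in MDCK. Compounds were added […], and total infectivity was read by crystal violet staining. EC50 is the concentration reducing viral replication by 50%. Values are mean SD of three independent experiments.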
A general note: Cytopathic effects are the visible damage that an infection or toxin causes in cultured cells.

For data set [3], the system named is Enterovirus. Put plainly: Antiviral activity against Enterovirus 71 infected in human rhabdomyosarcoma cells assessed as inhibition of virus-induced cytopathogenicity at 32 ug/ml after 48 hrs by crystal violet staining method. The format is functional. The gist of the method:
(§3)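 Single-concentration screen with these pairings: RD/EV71, HepG2/CVB5, HeLa/ADV7, MDCK/H1N1. Cells were infected and kept 48 h in the presence of compound at one fixed concentration; some EV71 tests used the lower level. Inhibition of virus proliferation was read by crystal violet staining.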

A short description of data set [4]: Cytotoxicity against human HepG2 cells after 72 hrs by MTT assay. The format is cell-based. Summed up:
as §1

The subject of data set [5] is Coxsackievirus B5. Briefly: Antiviral activity against Coxsackievirus B5 infected in human HepG2 cells assessed as inhibition of virus-induced cytopathogenicity at 32 ug/ml after 48 hrs by crystal violet staining method. The format is functional. The gist of the method: as §3
The nature of data set [6]: Cytotoxicity against human HeLa cells after 72 hrs by MTT assay. The format is cell-based. Summed up:
as §1
A general note: Tetrazolium assays rely on reduction of a dye to a coloured formazan, in cell work by metabolically active cells.

The test system of data set [7] is Coxsackievirus B5. Put plainly: Antiviral activity against Coxsackievirus B5 infected in human HepG2 cells assessed as inhibition of virus-induced cytopathogenicity after 48 hrs by crystal violet staining method. The format is functional, organism-based. The gist of the method: as §2
The test system of data set [8] is Influenza A virus. Briefly: Antiviral activity against influenza A virus H1N1 infected in dog MDCK cells assessed as inhibition of virus-induced cytopathogenicity after 48 hrs by crystal violet staining method. The format is functional, organism-based. The gist of the method: as §2
In data set [9] the test system is unidentified adenovirus. Briefly: Antiviral activity against Adenovirus type 7 infected in human HeLa cells assessed as inhibition of virus-induced cytopathogenicity at 32 ug/ml after 48 hrs by crystal violet staining method. The format is functional. Summed up:
as §3

For data set [10], the system named is Enterovirus. Briefly: Antiviral activity against Enterovirus 71 infected in human rhabdomyosarcoma cells assessed as inhibition of virus-induced cytopathogenicity after 48 hrs by crystal violet staining method. The format is functional, organism-based. Summed up: as §2
Data set [11] deals with Influenza A virus. Put plainly: Antiviral activity against influenza A virus H1N1 infected in dog MDCK cells assessed as inhibition of virus-induced cytopathogenicity at 32 ug/ml after 48 hrs by crystal violet staining method. The format is functional, organism-based. Summed up:
as §3

The structures appear in SMILES notation. ≈ marks a conversion by molar mass, not a printed value. Calls of active or inactive are those of the source. The rule behind the calls is not given here.

As to `C(=C\c1ccccc1)/C=N/c1sc2c(c1-c1nc3ccccc3s1)CCC2`, the CC50 (as a rule, the concentration that lowers cell viability or growth by half) at 72 h in data set [1] is 122 µg/mL (≈ 317 µM); in data set [4] it was 215 µg/mL (≈ 555 µM); in [6] it was 100 µg/mL (≈ 259 µM). For the same molecule, the “inhibition (INH)” value in the data set on unidentified adenovirus [2], with Coxsackievirus B5 [7], in the data set on Influenza A virus [8] and in the data set with Enterovirus [10] was under 50% each time. Besides, the inhibition result in the data set with Enterovirus [3], in the data set with Coxsackievirus B5 [5], with unidentified adenovirus [9] and in the data set on Influenza A virus [11] was “Active” in each case.

As to `Clc1ccc2sc(-c3c(/N=C/C=C/c4ccccc4)sc4c3CCCC4)nc2c1`, the half-maximal cytotoxic concentration (CC50) at 72 h in [1] stood at 212 µg/mL (≈ 486 µM); in data set [4], 114 µg/mL (≈ 262 µM); in data set [6], 150 µg/mL (≈ 346 µM). The “inhibition (INH)” value with unidentified adenovirus [2], in the data set on Coxsackievirus B5 [7], in the data set on Influenza A virus [8] and in the data set with Enterovirus [10] was under 50% throughout. Besides, the inhibition result in the data set with Enterovirus [3], with Coxsackievirus B5 [5], in the data set with unidentified adenovirus [9] and in the data set on Influenza A virus [11] was “Active” throughout.

For `FC(F)(F)c1ccc(/C=N/c2sc3c(c2-c2nc4ccccc4s2)CCCC3)cc1`, the CC50 at 72 h in [1] amounted to 250 µg/mL (≈ 566 µM); in [4], 361 µg/mL (≈ 816 µM); in data set [6] it was 368 µg/mL (≈ 833 µM). In addition, the “inhibition (INH)” value in the data set with unidentified adenovirus [2], in the data set on Coxsackievirus B5 [7], with Influenza A virus [8] and in the data set with Enterovirus [10] was under 50% throughout. In addition, the inhibition result with Enterovirus [3], with Coxsackievirus B5 [5], in the data set with unidentified adenovirus [9] and with Influenza A virus [11] was “Active” in each case.

Consider `Fc1ccccc1/C=N/c1sc2c(c1-c1nc3ccccc3s1)CCCC2`, for which the cytotoxic concentration (CC50) at 72 h in [1] came to 319 µg/mL (≈ 812 µM); in data set [4], 398 µg/mL (≈ 1010 µM); in [6], 426 µg/mL (≈ 1090 µM). Besides, the “inhibition (INH)” value in the data set on unidentified adenovirus [2], with Coxsackievirus B5 [7], in the data set on Influenza A virus [8] and with Enterovirus [10] was under 50% each time. The inhibition result in the data set on Enterovirus [3], with Coxsackievirus B5 [5], in the data set on unidentified adenovirus [9] and in the data set with Influenza A virus [11] was “Active” each time.

As for `O=[N+]([O-])c1ccc(/C=N/c2sc3c(c2-c2nc4ccccc4s2)CCCC3)cc1`, the CC50 at 72 h in [1] turned out to be 316 µg/mL (≈ 754 µM); in [4], 454 µg/mL (≈ 1080 µM); in data set [6], 357 µg/mL (≈ 850 µM). For the same molecule, the “inhibition (INH)” value with unidentified adenovirus [2], with Coxsackievirus B5 [7], with Influenza A virus [8] and in the data set on Enterovirus [10] was under 50% throughout. The inhibition entry in the data set with Enterovirus [3], with Coxsackievirus B5 [5], in the data set on unidentified adenovirus [9] and in the data set on Influenza A virus [11] was “Active” throughout.

As for `C(=N\c1sc2c(c1-c1nc3ccccc3s1)CCC2)/c1ccc2c(c1)OCO2`, the CC50 at 72 h was 310 µg/mL (≈ 766 µM) in data set [1], 356 µg/mL (≈ 881 µM) in [4] and 449 µg/mL (≈ 1110 µM) in [6]. The “inhibition (INH)” value in the data set with unidentified adenovirus [2], in the data set with Coxsackievirus B5 [7], with Influenza A virus [8] and in the data set with Enterovirus [10] was under 50% throughout. Also, the inhibition entry in the data set on Enterovirus [3], with Coxsackievirus B5 [5], in the data set on unidentified adenovirus [9] and with Influenza A virus [11] was “Active” each time.

On to `Clc1ccc(/C=N/c2sc3c(c2-c2nc4ccccc4s2)CCC3)c(Cl)c1`, for which the cytotoxic concentration (CC50) at 72 h was found to be 160 µg/mL (≈ 372 µM) in [1], 310 µg/mL (≈ 722 µM) in data set [4] and 345 µg/mL (≈ 804 µM) in data set [6]. Moreover, the “inhibition (INH)” value in the data set on unidentified adenovirus [2], with Coxsackievirus B5 [7], with Influenza A virus [8] and in the data set on Enterovirus [10] was under 50% each time. Besides, the inhibition entry in the data set on Enterovirus [3], in the data set with Coxsackievirus B5 [5], in the data set with unidentified adenovirus [9] and in the data set on Influenza A virus [11] was “Active” in each case.

Source of the values: ChEMBL document CHEMBL2417493, “Novel cycloalkylthiophene-imine derivatives bearing benzothiazole scaffold: synthesis, characterization and antiviral activity evaluation” (Bioorg Med Chem Lett, 2013).
